From PubChem BioAssay AID2520 (Sanford-Burnham Center for Chemical Genomics, 2010)
Out of some 330,000 compounds screened, about 350 (0.11%) were called active.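 How the source made its calls: active means activation more than six SD over the plate average, tested at 20 µM; inactive means the rest.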 The list comes from a sample in which actives are over-represented; it also holds similar structures and randomly drawn compounds.

biological target: Apelin receptor (Homo sapiens) (UniProt P35414); test: APJ activation via beta-arrestin recruitment – CHO-K1 cells, PathHunter beta-arrestin, luminescence, primary screen (AID 2520); settings: at 20 µM, active compounds read high, 0% DMSO wells, 100% apelin
In short: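 Assay system – PathHunter CHO-K1 APJ (AGTRL-1) beta-arrestin reporter cells · Compound – one dose, 20 µM compound, 1% DMSO · Timing – compound 90 min 25 °C, reagent 1 h · Measured by – luminescence from split beta-galactosidase complementation, Galacton Star/Emerald II substrate · Measure – beta-arrestin recruitment to APJ as agonist activity, luminescent signal · Benchmarks – DMSO vs Apelin-13 10 nM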

Apelin receptor (Homo sapiens), sequence (P35414 whole entry, looked up): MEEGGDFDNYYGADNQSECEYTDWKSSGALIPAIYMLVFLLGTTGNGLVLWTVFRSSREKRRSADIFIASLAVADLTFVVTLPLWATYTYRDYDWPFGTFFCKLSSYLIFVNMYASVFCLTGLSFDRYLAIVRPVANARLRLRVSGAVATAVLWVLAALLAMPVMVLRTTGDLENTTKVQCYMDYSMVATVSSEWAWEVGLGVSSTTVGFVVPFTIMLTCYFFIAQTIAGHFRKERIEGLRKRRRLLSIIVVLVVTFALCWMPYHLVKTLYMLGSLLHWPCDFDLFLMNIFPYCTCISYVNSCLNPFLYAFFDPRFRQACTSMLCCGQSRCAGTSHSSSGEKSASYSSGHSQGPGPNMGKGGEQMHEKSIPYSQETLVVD

SMILES	activation
CC(=O)N1c2ccc(S(=O)(=O)N3CCCC(C(=O)Nc4cccc(Cl)c4)C3)cc2CC1C (stereo unspecified)	-0.333% (inactive)
CC(=O)Nc1ccc(Sc2ccccc2C(=O)N2CCCC2)cn1	-0.519% (inactive)
CN1CCN(CCCCOc2ccccc2-c2ccccc2)CC1	3.27% (inactive)
CN(C(=O)c1cccc(NC(=O)Cc2ccc([N+](=O)[O-])cc2)c1)C1CCC1	0.477% (inactive)
CCc1ccc(N2CC(C(=O)NC3=NCCS3)CC2=O)cc1 (stereo unspecified)	10.1% (inactive)
O=C1NC(=Nc2ccc(Cl)cc2)SC1Cc1cccc(Cl)c1Cl (stereo unspecified)	-3.58% (inactive)
CC1CN(C(=O)CCC(=O)NCCCN2CCC(Cc3ccccc3)CC2)c2cc(Cl)ccc2O1 (stereo unspecified)	-4.59% (inactive)
Cc1ccnc(NS(=O)(=O)c2ccc(NC(=O)c3ccc(S(=O)(=O)N(C)C)cc3)cc2)n1	-2.66% (inactive)
Cc1cc(C)nc(NC2=NCC(=O)N2c2ccc(Cl)cc2)n1	-2.04% (inactive)
CCCN(c1ccc(C(C)C)cc1)S(=O)(=O)c1c(C)[nH]c(=O)[nH]c1=O	-2.76% (inactive)
Cc1ccnc(NC(=O)CCC(=O)N(CC(=O)NCCc2ccccc2)Cc2cccs2)c1	-3.93% (inactive)
CCOC(=O)C1=C(CC)OC(N)=C(C#N)C1c1ccc(F)cc1F (stereo unspecified)	-3.78% (inactive)
O=C(OCC(=O)c1cccs1)c1ccc([N+](=O)[O-])o1	3.99% (inactive)
CCOc1ccc(/C=C/C(=O)N(CC)CC(=O)NCc2cccs2)cc1OC	8.54% (inactive)
Cc1ccc(NS(=O)(=O)c2c(C)[nH]c(C)c2C(=O)N2CCCCC2)c(C)c1	-0.00146% (inactive)
O=Cc1c(NCCc2cccc(F)c2)c2ccccc2[nH]c1=O	-3.46% (inactive)
Cc1csc(SCC(=O)N(c2ccccc2)C(C)C)n1	-5.06% (inactive)
CCCS(=O)(=O)N1CCN=C1SCc1cccc(F)c1	2.13% (inactive)
O=C(O)c1cccc2c1C(=O)N(C1CCCCC1)C2	-1.33% (inactive)
CC1(C)NC(=O)N(CC(=O)N2CCN(S(=O)(=O)c3ccccc3F)CC2)C1=O	-2.41% (inactive)
CCOC(=O)c1sc(=NC(=O)/C=C/c2cccs2)n(C)c1C	-1.39% (inactive)
COc1cccc(N(CC(=O)NC2CCCC2)C(=O)Cn2nnc(-c3ccc(C)cc3)n2)c1	0.507% (inactive)
CCC(C)(C)C1CCC(=NNC(=O)c2ccc(Br)o2)CC1 (stereo unspecified)	19.8% (active)

SMILES	activation
CN(CCc1ccccn1)C(=O)c1ccc(OC2CCN(Cc3ccccn3)CC2)cc1	-8.78% (inactive)
O=S(=O)([N-]c1nc2ccccc2nc1-[n+]1ccc(Cc2ccccc2)cc1)c1ccc(Br)s1	3.3% (inactive)
CCOC(=O)C1C(c2ccc(OC)c(OC)c2)c2c([nH][nH]c2=O)CC1(C)O (stereo unspecified)	0.0386% (inactive)
Cc1ccc2nc(-c3ccc(NC(=O)c4cccnc4)cc3)oc2c1	14.6% (active)
CCCc1nc(N2CCN(C)CC2)c2sc(=S)n(-c3ccccc3)c2n1	-2.45% (inactive)
CC(C)(C)n1nnc(CCc2nnn(C(C)(C)C)n2)n1	-4.6% (inactive)
O=C(CCCn1c(=O)c2sccc2n(CC(=O)NCC2CCCO2)c1=O)NCc1ccco1 (stereo unspecified)	-4.48% (inactive)
CCN(CC)CCNc1nc(-c2ccc(OC(F)F)cc2)c(C)s1	-1.98% (inactive)
CN(C)S(=O)(=O)c1ccc(N/C=C(\[N+](=O)[O-])S(=O)(=O)c2ccccc2)cc1	-4.82% (inactive)
O=C(N/N=C/c1cccc(OCc2ccccc2)c1)c1ccc(Br)o1	12% (inactive)
CC[C@@]1(C(=O)OC)N[C@H](CN(C)C(C)=O)[C@@H]2C(=O)N(C)C(=O)[C@@H]21	-1.38% (inactive)
CCN1CCN(C(=O)CCN2C(=O)c3ccccc3C2=O)CC1	-1.85% (inactive)
COc1ccccc1NC(=O)C1=C(C)Nc2nc3ccccc3n2C1c1cccs1 (stereo unspecified)	-1.44% (inactive)
O=C(Nc1ccc(F)c([N+](=O)[O-])c1)C1CC(=O)N(Cc2ccccc2)C1 (stereo unspecified)	-2.4% (inactive)
CCc1ccc2c(c1)cc(CN(C(=S)Nc1ccccc1Cl)C1CC1)c1nnnn12	4.19% (inactive)
Cc1ccccc1NC(=O)CSc1nc2ccc(Nc3nc(N4CCOCC4)nc(N4CCOCC4)n3)cc2s1	8.35% (inactive)
CCN1C(=O)c2cccc3c(S(=O)(=O)Nc4ccccc4O)ccc1c23	2.45% (inactive)
CSc1cccc(NC(=S)N(C(C)C)C(C)c2ccccn2)c1 (stereo unspecified)	1.84% (inactive)
CCN1C(=O)c2cccc3c(N)ccc1c23	24% (active)
COc1ccc(C(=O)O/N=C(\N)Cc2ccc(Cl)cc2Cl)cc1OC	11.8% (active)
O=C(c1ccc(-c2ccccc2)cc1)C1CCCN(C(=O)c2cncs2)C1 (stereo unspecified)	1.31% (inactive)
CC1(c2ccccc2)NC(=O)N(CC(=O)Nc2cc(Cl)ccc2N2CCOCC2)C1=O (stereo unspecified)	-3.1% (inactive)
CSCCC(C(=O)NC1=NCCS1)N1C(=O)c2ccccc2C1=O (stereo unspecified)	0.0635% (inactive)

SMILES	activation
Cc1cc(NC(=O)Nc2ccccc2[N+](=O)[O-])no1	-0.224% (inactive)
N#Cc1cccc(NC(=O)COC(=O)c2ccccc2C(=O)c2ccc(Cl)c([N+](=O)[O-])c2)c1	-0.51% (inactive)
COc1ccc2c(c1)N(C)/C(=C1/SC(=S)N(NC(C)=O)C1=O)S2	-1.51% (inactive)
CN(C)N1C(N)=C(C#N)C(c2ccc(Br)cc2)C2=C1CCCC2=O (stereo unspecified)	0.53% (inactive)
CN1CCN(c2ncc3c(n2)CC(c2ccccc2F)CC3=O)CC1 (stereo unspecified)	-2.83% (inactive)
COc1ccc(-n2c(=O)[nH]c3cc(C(=O)NCCc4ccc(OC)c(OC)c4)ccc3c2=O)c(OC)c1	-2.2% (inactive)
Cc1ccccc1-n1nnc2c(=O)oc3ccccc3c21	10.2% (active)
CCc1ccccc1NC(=O)CN(C)C(=O)COc1ccc(C)nc1[N+](=O)[O-]	-1.82% (inactive)
Cc1ccc(-n2nc(N)c3c(=O)oc(N(C)C)nc32)cc1	-1.59% (inactive)
CCOC(CNC(=O)C(=O)NCC(c1ccco1)N1CCN(c2ccc(OC)cc2)CC1)OCC (stereo unspecified)	-4.81% (inactive)
CCCCCCc1cc2cc(-c3nnc(-c4ccccc4)o3)c(=O)oc2cc1O	30.8% (active)
CN1CCN(CC#CCC2(O)c3ccccc3-c3ccccc32)CC1	-0.677% (inactive)
CSc1ncc(C(=O)Nc2ccc(C)cc2C)c(C)n1	-0.333% (inactive)
FC(F)(F)c1ccc(CN2C[C@@H]3C(c4ccccc4)C4(c5ccccc5)CC3(C4)[C@H]2c2ccccc2)cc1 (stereo partly specified)	-0.566% (inactive)
Cc1cc(C)nc(SCc2nnc(SCC(=O)Nc3ncc(C)s3)n2Cc2ccco2)n1	-3.79% (inactive)
COc1cc(NC(=O)C2=C(C)OCCS2)c(Cl)cc1C(=O)NCCN1CCN(C)CC1	18.9% (active)
CCC(=O)Nc1c(C)n[nH]c1C	-0.823% (inactive)
COC(=O)C1C(=O)CC(C)(O)C(C(=O)OC)C1c1ccc2c(c1)OCO2 (stereo unspecified)	2.74% (inactive)
O=C(N[C@@H](Cc1c[nH]c2ccccc12)C(=O)O)OCC1c2ccccc2-c2ccccc21	7.88% (inactive)
Cc1ccc(S(=O)(=O)N(C)C)cc1NC(=O)/C=C/c1cccs1	2.48% (inactive)
Cc1noc(C)c1C(=O)NCC1COc2ccccc2O1 (stereo unspecified)	-2.37% (inactive)
CCN1CN(Cc2ccccc2)CNC1=S	-0.233% (inactive)
CC1CN(C(=O)c2ccc3c(c2)OCO3)OC(c2ccccc2)O1 (stereo unspecified)	-2.94% (inactive)

SMILES	activation
CC(C(=O)Nc1ccc(F)c(F)c1F)N1CCCCCC1 (stereo unspecified)	-3.77% (inactive)
Cc1nn(Cc2ccccc2)c(C)c1C(=O)NCCCN1CCCC1=O	-4.22% (inactive)
CN1CCN(S(=O)(=O)c2ccc(Nc3ccc(F)cc3)nc2)CC1	7.91% (inactive)
COc1cccc(N(CC(=O)NC2CCCC2)C(=O)Cn2nnc(-c3ccc(C)o3)n2)c1	2.12% (inactive)
CC(C)NC(=O)Nc1cccc2c1O[C@@H](CN(C)S(=O)(=O)c1ccc(F)cc1)[C@@H](C)CN([C@H](C)CO)C2=O	-0.163% (inactive)
CCc1ccc(CN(C)C(=O)CCc2nnc(-c3ccc(-c4ccccc4)cc3)o2)nc1	-3.94% (inactive)
Cc1ccccc1/[N+]([O-])=C/c1ccncc1	1.01% (inactive)
Cc1c(CCC(=O)O)c(=O)oc2cc3occ(-c4ccccc4)c3cc12	-2.13% (inactive)
O=C(CCS(=O)(=O)c1ccc2c(c1)NC(=O)CS2)NCc1ccccc1Cl	0.174% (inactive)
Fc1ccc(CNCc2ccc(Br)cc2)cc1	-1.03% (inactive)
COc1ccccc1N(C)S(=O)(=O)c1ccc(Cl)c(C(=O)Nc2ccncc2)c1	4.67% (inactive)
CN(C(=O)CN1C(=O)NC(C)(CCc2ccccc2)C1=O)c1ccccc1 (stereo unspecified)	-2.66% (inactive)
O=C(c1ccccc1)N1CCN(C(=O)c2cc3nc(-c4ccccc4)cc(C(F)(F)F)n3n2)CC1	-0.488% (inactive)
COc1ccc(NC(=O)CC(NC(C)c2ccccc2)C(=O)O)cc1 (stereo unspecified)	-1.25% (inactive)
Cc1ccc(C)c(NC(=O)NNC(=O)c2ccc3ccccc3c2O)c1	10% (inactive)
CC(=O)c1ccc(OCC(O)CN2CCN(S(=O)(=O)c3cccc(Br)c3)CC2)cc1 (stereo unspecified)	-1.5% (inactive)
COc1ccc(C/C(N)=N/OC(=O)c2ccco2)cc1OC	6.23% (inactive)
CC(=O)NC(=S)Nc1ccc(NC(=O)c2cccnc2)cc1	3.75% (inactive)
Cc1[nH]c(C)c(S(=O)(=O)N2CCN(c3cccc(C(F)(F)F)c3)CC2)c1C(=O)N1CCCC1	0.662% (inactive)
COC(=O)c1ccc(COc2ccc(/C=N/NC(=O)C(=O)Nc3ccc(OC)cc3)cc2OC)o1	-4.37% (inactive)
COc1ccccc1N(CC(=O)NC1CCCC1)C(=O)C1(C)CC(=O)N=C2C=CC(C)=CN21 (stereo unspecified)	-0.286% (inactive)
Cc1cc(C)c2[nH]c(=O)c(CN(Cc3ccccc3)C(=S)NCCCN(C)C)cc2c1	20.2% (active)
